Test results taken from ChEMBL document CHEMBL1158477, “Synthesis, in vivo evaluation, and molecular modeling studies of new pyrazolo[5,1-c][1,2,4]benzotriazine 5-oxide derivatives. Identification of a bifunctional hydrogen bond area related to the inverse agonism” (J Med Chem, 2009).
Activity calls are given as the source filed them. No cut-off for these calls is given here.

What was measured:
Bos taurus = species on record: Bos taurus; assay: Displacement of [3H]flumazenil from GABAA/Benzodiazepine receptor in bovine brain at 10 uM
Summary of the method: (§1)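 Bovine brain membranes; displacement of specific [3H]flumazenil (Ro15-1788) binding. Percent inhibition measured at 10 μM; Ki determined only when inhibition at that concentration exceeded 80%. Ki given as mean ± SEM of five determinations.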

[1] = Displacement of [3H]flumazenil from GABAA/Benzodiazepine receptor in bovine brain; parameters: species or system Bos taurus; summary of the method: as §1
Mus musculus [2] = assay: Anticonvulsant activity against pentylenetetrazole-induced convulsions in CD1 albino mouse assessed as convulsion latency at 3 mg/kg, po preincubated for 30 mins before pentylenetetrazole challenge measured for 30 mins (RVb=599 +/- 37.6 seconds); assay type: functional
Mus musculus [3] = assay: Effect on spontaneous motility in CD1 albino mouse assessed as number of movement on plane board at 3 mg/kg, po after 30 mins by hole-board test; assay type: functional
Summary of the method: (§2)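 Hole-board test in male CD-1 mice: animals placed singly on the board and allowed to explore panel and holes. Test run 30 min after po dosing in 1% CMC (10 mL/kg). Hole entries (curiosity) and plane movements (spontaneous motility) counted; 10 mice per group, compared with CMC controls.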

Mus musculus [4] = assay: Effect on learning and memory process in CD1 albino mouse assessed as improvement in retention latency at 3 mg/kg, po after 24 hrs by passive avoidance test; assay type: functional, organism-based; parameters: dose 3 mg/kg
Summary of the method: (§3)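 Step-through passive avoidance in a two-compartment box (lit and dark compartments joined by a guillotine door). Male CD-1 mice dosed po (1% CMC) 30 min before training; retention tested 24 h later. Training and retention latencies recorded; mean ± SEM of 15-20 mice versus controls.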

Mus musculus [5] = assay: Effect on explorative capacity in CD1 albino mouse assessed as curiosity-related number of head plugging activity on hole at 10 mg/kg, po after 30 mins by hole-board test; assay type: functional; summary of the method: as §2
Mus musculus [6] = assay: Effect on ethanol-induced sleeping time in CD1 albino mouse assessed as increase in duration of loss of righting reflex at 3 mg/kg, po preincubated 30 mins before ethanol challenge; assay type: functional, organism-based; parameters: dose 3 mg/kg
Mus musculus [7] = assay: Effect on spontaneous motility in CD1 albino mouse assessed as number of movement on plane board at 10 mg/kg, po after 30 mins by hole-board test; assay type: functional; summary of the method: as §2
Mus musculus [8] = assay: Anxiolytic activity in CD1 albino mouse at 10 mg/kg, po after 30 mins by light/dark box test; assay type: functional, organism-based; parameters: dose 10 mg/kg
Summary of the method: (§4)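 Male CD-1 mice (22-24 g) given test substance po in 1% CMC (10 mL/kg), tested 30 min later in a light/dark box. Transfers between compartments and time spent in the illuminated side were measured. Values are mean ± SEM of 15-20 mice; compared with controls.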

Mus musculus [9] = assay: Anticonvulsant activity against pentylenetetrazole-induced shock in CD1 albino mouse assessed as shock latency at 10 mg/kg, po preincubated for 30 mins before pentylenetetrazole challenge measured for 30 mins (RVb=253.1 +/- 13 seconds); assay type: functional
Mus musculus [10] = assay: Effect on learning and memory process in CD1 albino mouse assessed as improvement in retention latency at 10 mg/kg, po after 24 hrs by passive avoidance test; assay type: functional, organism-based; parameters: dose 10 mg/kg; summary of the method: as §3
Mus musculus [11] = assay: Anticonvulsant activity against pentylenetetrazole-induced convulsions in CD1 albino mouse assessed as convulsion latency at 10 mg/kg, po preincubated for 30 mins before pentylenetetrazole challenge measured for 30 mins (RVb=599 +/- 37.6 seconds); assay type: functional
Mus musculus [12] = assay: Anxiolytic activity in CD1 albino mouse at 3 mg/kg, po after 30 mins by light/dark box test; assay type: functional, organism-based; parameters: dose 3 mg/kg; summary of the method: as §4
Mus musculus [13] = assay: Effect on motor coordination in CD1 albino mouse assessed as number of falls form rotarod at 10 mg/kg, po […] measured for 30 seconds after 30 mins of dosing by rotarod test; assay type: functional
Summary of the method: (§5)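 Rota-rod in male CD-1 mice with a pretest. Test substance given po in 1% CMC; falls from the rotating rod counted over 30 s, assessed 30 min after treatment.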

Mus musculus [14] = assay: Effect on explorative capacity in CD1 albino mouse assessed as curiosity-related number of head plugging activity on hole at 3 mg/kg, po after 30 mins by hole-board test; assay type: functional; summary of the method: as §2
Mus musculus [15] = assay: Effect on motor coordination in CD1 albino mouse assessed as number of falls form rotarod at 3 mg/kg, po administered 60 mins before test measured for 30 seconds after 30 mins of drug infusion by rotarod test; assay type: functional; summary of the method: as §5
Mus musculus [16] = assay: Anticonvulsant activity against pentylenetetrazole-induced shock in CD1 albino mouse assessed as shock latency at 3 mg/kg, po preincubated for 30 mins before pentylenetetrazole challenge measured for 30 mins (RVb=253.1 +/- 13 seconds); assay type: functional
Mus musculus [17] = assay: Effect on ethanol-induced sleeping time in CD1 albino mouse assessed as increase in duration of loss of righting reflex at 10 mg/kg, po preincubated 30 mins before ethanol challenge; assay type: functional, organism-based; parameters: dose 10 mg/kg
Mus musculus [18] = assay: Effect on ethanol-induced sleeping time in CD1 albino mouse assessed as increase in duration of loss of righting reflex at 30 mg/kg, po preincubated 30 mins before ethanol challenge; assay type: functional, organism-based; parameters: dose 30 mg/kg
Mus musculus [19] = assay: Anxiolytic activity in CD1 albino mouse at 30 mg/kg, po after 30 mins by light/dark box test in presence of flumazenil; assay type: functional, organism-based; parameters: dose 30 mg/kg
Summary of the method: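 Light/dark box in male CD-1 mice. Test substance given po in 1% CMC 30 min before the test, with flumazenil 100 mg/kg ip (saline) co-treatment. Transfers between compartments and time in the lit side recorded. Mean ± SEM of 15-20 mice.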

Mus musculus [20] = assay: Anxiolytic activity in CD1 albino mouse at 30 mg/kg, po after 30 mins by light/dark box test; assay type: functional, organism-based; parameters: dose 30 mg/kg; summary of the method: as §4
Mus musculus [21] = assay: Effect on learning and memory process in CD1 albino mouse assessed as decrease in retention latency at 10 mg/kg, po after 24 hrs by passive avoidance test; assay type: functional, organism-based; parameters: dose 10 mg/kg; summary of the method: as §3

Structure (SMILES) | Activity (Bos taurus) [%] | Ki [1] [nM] | other results
[O-][n+]1nc2ccnn2c2cc(-c3ccccc3)ccc21 | 10 | – | –
CCOc1ccc2c(c1)n1ncc(C(=O)OCc3cccs3)c1n[n+]2[O-] | > 80 | 0.85 | –
[O-][n+]1nc2c(Br)cnn2c2cc(-c3ccccc3)ccc21 | > 80 | 802 | –
[O-][n+]1nc2c(Cl)cnn2c2cc(Oc3ccccc3)ccc21 | > 80 | 43 | –
O=C(OCc1cccs1)c1cnn2c1n[n+]([O-])c1ccc(C(F)(F)F)cc12 | > 80 | 10 | –
Cc1ccc2c(c1)n1ncc(C(=O)OCc3cccs3)c1n[n+]2[O-] | > 80 | 1.41 | –
CCOC(=O)c1cnn2c1n[n+]([O-])c1ccc(OCc3ccccc3)cc12 | > 80 | 2.1 | –
[O-][n+]1nc2c(I)cnn2c2cc(OCc3cccs3)ccc21 | > 80 | 1.2 | –
CCOc1cnn2c1n[n+]([O-])c1ccc(C(=O)OCc3ccccc3OC)cc12 | > 80 | 0.31 | –
[O-][n+]1nc2c(I)cnn2c2cc(Oc3ccc4ccccc4c3)ccc21 | > 80 | 94 | –
[O-][n+]1nc2c(I)cnn2c2cc(OC3CCCCC3)ccc21 | > 80 | 188 | –
CC(Oc1ccc2c(c1)n1ncc(I)c1n[n+]2[O-])c1ccccc1 (racemic) [listing 1 of 2 here] | > 80 | – | –
CC(Cc1ccccc1)Oc1ccc2c(c1)n1ncc(I)c1n[n+]2[O-] (racemic) | > 80 | 103 | –
CC(Oc1ccc2c(c1)n1ncc(I)c1n[n+]2[O-])c1ccccc1 (racemic) [listing 2 of 2 here] | – | 3.4 | –
[O-][n+]1nc2c(I)cnn2c2cc(OCc3ccncc3)ccc21 | > 80 | 1.3 | Activity (Mus musculus [2]): 565.8 s; Activity (Mus musculus [3]): 93.9; Activity (Mus musculus [4]): Active; Activity (Mus musculus [5]): 36.9; Activity (Mus musculus [6]): inactive; Activity (Mus musculus [7]): 85.1; Activity (Mus musculus [8]): inactive; Activity (Mus musculus [9]): 299 s; Activity (Mus musculus [10]): Active; Activity (Mus musculus [11]): 610.9 s; Activity (Mus musculus [12]): inactive; Activity (Mus musculus [13]): 2.3; Activity (Mus musculus [14]): 35.5; Activity (Mus musculus [15]): 1.4; Activity (Mus musculus [16]): 183 s; Activity (Mus musculus [17]): inactive
[O-][n+]1nc2c(I)cnn2c2cc(-c3ccccc3)ccc21 | > 80 | 966 | –
Ic1cnn2c1nnc1ccc(OCc3ccccc3)cc12 | > 80 | 1 | –
[O-][n+]1nc2ccnn2c2cc(OCc3ccccc3)ccc21 | > 80 | 116 | –
COc1ccccc1COC(=O)c1ccc2c(c1)n1ncc(Cl)c1n[n+]2[O-] | > 80 | 1 | –

Structure (SMILES) | Activity (Bos taurus) [%] | Ki [1] [nM] | other results
COc1ccccc1COC(=O)c1ccc2c(c1)n1ncc(C)c1n[n+]2[O-] | > 80 | 2.3 | –
COc1ccc(COc2ccc3c(c2)n2ncc(I)c2n[n+]3[O-])cc1 | > 80 | 4.5 | –
COc1ccccc1COC(=O)c1ccc2c(c1)n1ncc(C(F)(F)F)c1n[n+]2[O-] | > 80 | 5.8 | –
CCOC(=O)c1cnn2c1n[n+]([O-])c1ccc(-c3ccccc3)cc12 | 40 | – | –
COc1ccccc1COc1ccc2c(c1)n1ncc(I)c1n[n+]2[O-] | > 80 | 0.42 | –
O=C(OCc1cccs1)c1cnn2c1n[n+]([O-])c1ccc(Oc3ccccc3)cc12 | > 80 | 0.7 | –
[O-][n+]1nc2c(I)cnn2c2cc(OCc3ccco3)ccc21 | > 80 | 0.8 | –
[O-][n+]1nc2c(I)cnn2c2cc(OCc3ccccc3OC(F)(F)F)ccc21 | > 80 | 6.6 | –
CCOC(=O)c1cnn2c1n[n+]([O-])c1ccc(Oc3ccccc3)cc12 | > 80 | 12 | –
COc1ccccc1COC(=O)c1cnn2c1n[n+]([O-])c1ccc(Oc3ccccc3)cc12 | > 80 | 1.75 | –
[O-][n+]1nc2c(Cl)cnn2c2cc(-c3ccccc3)ccc21 | 45 | – | –
CCCCCCCCOc1ccc2c(c1)n1ncc(I)c1n[n+]2[O-] | > 80 | 1620 | –
[O-][n+]1nc2c(-c3ccsc3)cnn2c2cc(Oc3ccccc3)ccc21 | > 80 | 68 | –
[O-][n+]1nc2c(I)cnn2c2cc(OCCc3ccccc3)ccc21 | > 80 | 43 | –
CC(COc1ccc2c(c1)n1ncc(I)c1n[n+]2[O-])c1ccccc1 (racemic) | > 80 | 160 | –
[O-][n+]1nc2c(I)cnn2c2cc(CCc3ccccc3)ccc21 | > 80 | 464 | –
[O-][n+]1nc2c(I)cnn2c2cc(OCc3ccc(Cl)cc3)ccc21 | > 80 | 11 | –
[O-][n+]1nc2c(I)cnn2c2cc(/C=C/c3ccccc3)ccc21 | > 80 | 2000 | –
CC(Oc1ccc2c(c1)n1ncc(I)c1n[n+]2[O-])c1ccccc1 (single isomer, unassigned; (-)) | > 80 | – | Activity (Mus musculus [18]): inactive; Activity (Mus musculus [8]): Active; Activity (Mus musculus [19]): inactive; Activity (Mus musculus [20]): Active; Activity (Mus musculus [21]): Active; Activity (Mus musculus [17]): inactive
